Consider eight compounds from ChEMBL document CHEMBL4811272, “A new sulfated triterpene glycoside from the sea cucumber Colochirus quadrangularis, and evaluation of its antifungal, antitumor and immunomodulatory activities” (Bioorg Med Chem, 2021).

One experiment deals with Candida albicans. Description: Antifungal activity against Candida albicans ATCC 76615 by microplate reader assay. Format: functional. To be noted: ATTCC76615. The method, boiled down:
(§1)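 Broth microdilution read by optical density at 630 nm. MIC80 is the first well with about 80% less growth than the drug-free well. Each concentration was run in three replicate wells, and values are means of three independent experiments.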

For a further experiment, the system named is Cryptococcus neoformans. Description: Antifungal activity against Cryptococcus neoformans ATCC 32609 by microplate reader assay. Format: functional. The note with it: ATTCC32609. The method, boiled down:
as §1

The next experiment has as its system Candida tropicalis. In words: Antifungal activity against clinical strain Candida tropicalis by microplate reader assay. Format: functional. A digest of the protocol: as §1
A further experiment deals with Candida parapsilosis. In words: Antifungal activity against clinical strain Candida parapsilosis by microplate reader assay. Format: functional. The note with it: Lodderomyces parapsilosis. The method, boiled down: as §1
Experiment [1] deals with Bel-7402. Description: Antitumor activity against human Bel-7402 cells implanted in BALB/c-nu mouse assessed as tumor growth inhibition at 100 mg/kg, IG administered everyday for 7 days relative to control. Format: functional. To be noted: Bel-7402, po, 168 h, time 7 day, read-out: TGI.
A further experiment concerns A549. Description: Cytotoxicity against human A549 cells assessed as reduction in cell viability by sulforhodamine B assay. It is filed as functional, cell-based. A digest of the protocol:
(§2)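 Cells were kept in RPMI-1640 with 10% FBS, 2 mM L-glutamine, 50 μM β-mercaptoethanol and penicillin/streptomycin, at 37 °C in 5% CO2. SRB assay used 100, 10, 1, 0.1 and 0.01 μM, each in triplicate. Percent inhibition was calculated against solvent control OD. IC50 came from Logit curve fitting and is the mean of three independent experiments.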
A general note: Sulforhodamine B stains cellular protein and so reports cell mass.

Another experiment has as its system MKN-28. In words: Cytotoxicity against human MKN-28 cells assessed as reduction in cell viability by sulforhodamine B assay. It is filed as functional, cell-based. A digest of the protocol:
as §2

The next experiment relates to MCF7. In words: Cytotoxicity against human MCF7 cells assessed as reduction in cell viability by sulforhodamine B assay. Format: functional, cell-based. A digest of the protocol:
as §2

A further experiment has as its system HCT-116. In words: Cytotoxicity against human HCT-116 cells assessed as reduction in cell viability by sulforhodamine B assay. Format: functional, cell-based. The method, boiled down: as §2
Experiment [2] relates to Bel-7402. Description: Cytotoxicity against human Bel-7402 cells assessed as reduction in cell viability by sulforhodamine B assay. Format: functional, cell-based. The method, boiled down:
as §2

A short description of experiment [3]: Cytotoxicity against human HO-8910 cells assessed as reduction in cell viability by sulforhodamine B assay. It is filed as functional, cell-based. A digest of the protocol:
as §2

For a further experiment, the system named is HL-60. In words: Cytotoxicity against human HL-60 cells assessed as reduction in cell viability by sulforhodamine B assay. It is filed as functional, cell-based. A digest of the protocol:
as §2

A further experiment concerns SPC-A4. Description: Cytotoxicity against human SPC-A4 cells assessed as reduction in cell viability by sulforhodamine B assay. Format: functional, cell-based. The method, boiled down: as §2
The test system of a further experiment is Pyricularia oryzae. Description: Antifungal activity against Pyricularia oryzae P-2B by measuring minimum morphological deformation concentration. The note with it: read-out: MEC. It is filed as functional.
Another experiment relates to CCRF S-180. Description: Antitumor activity against mouse S-180 cells implanted in KM mouse assessed as tumor growth inhibition at 25 mg/kg, IG administered everyday for 7 days relative to control. It is filed as functional. The note with it: CCRF S-180, po, 168 h, time 7 day, read-out: TGI. A digest of the protocol: (§3)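 S-180 or H22 cells, about 2.5 × 10⁶ per mouse, injected s.c. in the right axilla of wild-type KM mice. Randomized after 24 h and dosed intragastrically for 7 days; sacrificed 24 h after the last dose. TGI = (W_C − W_T)/W_C × 100% from average tumor weight. n = 8; one-way ANOVA vs vehicle.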

Another experiment relates to H22. In words: Antitumor activity against mouse H22 cells implanted in KM mouse assessed as tumor growth inhibition at 25 mg/kg, IG administered everyday for 7 days relative to control. Format: functional. To be noted: H22, po, 168 h, time 7 day, read-out: TGI. A digest of the protocol: as §3

The structures appear in SMILES notation. Values after ≈ are worked out from the molar mass of the structure shown.

Broadly, the MIC80 is the lowest concentration that inhibits either 80% of growth or 80% of the strains tested, depending on the study. Low readings indicate higher susceptibility, high ones lower susceptibility. As to `CCC(C)n1ncn(-c2ccc(N3CCN(c4ccc(OCC5COC(Cn6cncn6)(c6ccc(Cl)cc6Cl)O5)cc4)CC3)cc2)c1=O` (configuration not stated) [ITRACONAZOLE], the MIC80 in the experiment on Candida albicans is under 0.125 µg/mL; against Cryptococcus neoformans, 2 µg/mL (≈ 2.83 µM); with Candida tropicalis, 1 µg/mL (≈ 1.42 µM); in the experiment with Candida parapsilosis, under 0.125 µg/mL.

As for `O=c1[nH]c(=O)n(C2CCCO2)cc1F` (configuration not stated) [TEGAFUR], in the experiment with Bel-7402 [1], the inhibition in vivo at 100 mg/kg was found to be 81.8%.

In the case of `CN(C/C=C/C#CC(C)(C)C)Cc1cccc2ccccc12` [TERBINAFINE], the MIC80 against Candida albicans was 32 µg/mL (≈ 110 µM); against Cryptococcus neoformans it was under 0.125 µg/mL; in the experiment on Candida tropicalis, under 0.125 µg/mL; in the experiment on Candida parapsilosis, under 0.125 µg/mL.

A word on the IC50: it is the midpoint of a concentration-inhibition curve. With `CO[C@@H]1[C@@H](O)[C@H](O[C@@H]2[C@@H](O)[C@H](O[C@H]3[C@H](O)[C@@H](O)[C@H](O[C@H]4[C@H](O[C@H]5CC[C@@]6(C)C(CC=C7[C@H]6CC[C@]68C(=O)O[C@@](C)(CCC=C(C)C)[C@H]6[C@@H](OC(C)=O)C[C@@]78C)C5(C)C)OC[C@@H](OS(=O)(=O)[O-])[C@@H]4O)O[C@@H]3C)OC[C@H]2O)O[C@H](CO)[C@H]1O.[Na+]` (some centres not stated), the IC50 came out at 1700 nM with A549; 2810 nM in the experiment with MKN-28; 2300 nM in the experiment with MCF7; 1610 nM in the experiment on HCT-116; 2400 nM in the experiment on Bel-7402 [2]; 2320 nM in experiment [3]. In addition, the IC50 was found to be 1650 nM in the experiment with HL-60 and 3670 nM in the experiment on SPC-A4. The MIC80 in the experiment on Candida albicans was found to be 20 µg/mL; against Cryptococcus neoformans, 25 µg/mL; against Candida tropicalis, 30 µg/mL; in the experiment on Candida parapsilosis, 32 µg/mL.

For `C=C(C)CCC[C@]1(C)OC(=O)[C@]23CC[C@@H]4C(=CCC5C(C)(C)[C@@H](O[C@@H]6OC[C@@H](OS(=O)(=O)[O-])[C@H](O)[C@H]6O[C@@H]6O[C@H](C)[C@@H](O[C@@H]7OC[C@@H](O)[C@H](O[C@@H]8O[C@H](CO)[C@@H](O)[C@H](OC)[C@H]8O)[C@H]7O)[C@H](O)[C@H]6O)CC[C@@]54C)[C@]2(C)CC(=O)[C@@H]31.[Na+]` (some centres not stated), the IC50 in the experiment with A549 worked out at 1300 nM; in the experiment on MKN-28, 1820 nM; in the experiment with MCF7, 1560 nM; in the experiment on HCT-116, 1090 nM; in the experiment on Bel-7402 [2], 1300 nM; in [3] it was 1900 nM. Besides, the 50% inhibitory concentration (IC50) in the experiment with HL-60 amounted to 1950 nM; with SPC-A4 it was 1500 nM. Further, the MIC80 against Candida albicans, against Cryptococcus neoformans, with Candida tropicalis and against Candida parapsilosis was 25 µg/mL in each case.

For `O=c1[nH]cc(F)c(=O)[nH]1` [FLUOROURACIL], the minimal effective concentration with Pyricularia oryzae is at most 5 µg/mL. In addition, the inhibition in vivo at 25 mg/kg with CCRF S-180 and in the experiment on H22 was 39.4% in each case.

In the case of `OC(Cn1cncn1)(Cn1cncn1)c1ccc(F)cc1F` [FLUCONAZOLE], the MIC80 against Candida albicans stood at 0.25 µg/mL (≈ 0.816 µM); in the experiment on Cryptococcus neoformans, 2 µg/mL (≈ 6.53 µM); in the experiment on Candida tropicalis, 1 µg/mL (≈ 3.27 µM); against Candida parapsilosis, 0.5 µg/mL (≈ 1.63 µM).

For `C=C(C)CCC[C@]1(C)OC(=O)[C@]23CC[C@@H]4C(=CCC5C(C)(C)[C@@H](O[C@@H]6OC[C@@H](OS(=O)(=O)O)[C@H](O)[C@H]6O[C@@H]6O[C@H](C)[C@@H](O[C@@H]7OC[C@@H](O)[C@H](O[C@@H]8O[C@H](CO)[C@@H](O)[C@H](OC)[C@H]8O)[C@H]7OS(=O)(=O)O)[C@H](O)[C@H]6O)CC[C@@]54C)[C@]2(C)C[C@H](OC(C)=O)[C@@H]31.[Na+].[Na+].[Na+]` (some centres not stated), the IC50 came to 750 nM in the experiment on A549; 2030 nM in the experiment on MKN-28; 1790 nM with MCF7; 930 nM in the experiment with HCT-116; 1300 nM in the experiment on Bel-7402 [2]; 1900 nM in experiment [3]. Also, the IC50 in the experiment with HL-60 came to 650 nM; in the experiment on SPC-A4, 1300 nM. The MIC80 with Candida albicans was found to be 4 µg/mL; against Cryptococcus neoformans, 16 µg/mL; against Candida tropicalis, 8 µg/mL; against Candida parapsilosis, 4 µg/mL.
